Assay outcomes as filed in PubChem.
PRMT1 FP inh: inhibitors of human PRMT1; Q99873; recombinant PRMT1, activity-based probe fluorescence polarization; inhibition, % at 2.79 µM; 370,000 compounds, 1.3% hits;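 active = inhibition above about 21% made by adding two undisclosed values, limit read from the data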
Target sequence (Q99873 whole entry, looked up): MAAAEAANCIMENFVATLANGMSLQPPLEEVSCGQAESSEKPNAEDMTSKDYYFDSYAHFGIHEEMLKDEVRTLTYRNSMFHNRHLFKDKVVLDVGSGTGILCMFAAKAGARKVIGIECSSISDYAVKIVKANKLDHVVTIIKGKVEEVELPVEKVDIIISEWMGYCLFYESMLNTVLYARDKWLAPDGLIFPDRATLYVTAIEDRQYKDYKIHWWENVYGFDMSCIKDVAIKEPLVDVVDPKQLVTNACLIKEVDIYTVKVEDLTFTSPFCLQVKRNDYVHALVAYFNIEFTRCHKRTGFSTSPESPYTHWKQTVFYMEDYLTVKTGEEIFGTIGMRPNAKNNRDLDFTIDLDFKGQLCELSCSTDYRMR
ABHD4 inh: inhibitors of mouse ABHD4. inhibition, % at 8.92 µM. purified mABHD4, FP-Rh probe fluorescence polarization. 370,000 compounds, 0.54% hits. Q8VD66;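 active = inhibition exceeding the mean over every tested compound plus 3 SD, cut at about 30% in these data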
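Test system: mouse ABHD4 enzyme, wild type. Reagent: FP-Rh fluorescent activity-based probe, added after compound pre-incubation. Timing: pre-incubation 45 min, probe exposure 60 min, at 25 °C. Technique: FP readout, ex 525 nm / em 598 nm. Benchmarks: high control S159A mutant with DMSO, low control median of compound wells.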
DAGLB inhibitor: blocks human DAGLB lipase activity; Q8NCG7; HEK293T DAGLB membrane lysate, EnzChek fluorogenic substrate; inhibition, % at 5.17 µM; 340,000 compounds, 0.059% hits; in the data active = inhibition above about 34%
HTRA1 inh: inhibitors of human serine peptidase HTRA1; Q92743; inhibition, % at 5.96 µM; recombinant HTRA1, FP-rhodamine activity-based probe, fluorescence polarization; 340,000 compounds, 0.5% hits; in the data active = inhibition above about 36%
LEDGF integ inh: blocks HIV-1 LEDGF/p75-dependent DNA integration; TR-FRET IN-LEDGF/p75 DNA integration, Eu/Cy5; AID 743269; 370,000 compounds, 0.64% hits; inhibition, % at 3.7 µM;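 active = inhibition above the screen-wide mean plus 3 SD, cut at about 13% in these data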;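 also: signal is the Cy5 over europium emission ratio at 671 and 618 nm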
rCAG binder: r(CAG) repeat RNA binding; TO-PRO-1 dye displacement fluorescence; inhibition, % at 3 µM; 370,000 compounds, 1.3% hits; AID 651821;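 active = inhibition above the plate cutoff, the mean of all test compounds on that plate plus 3 SD, cut at about 35% in these data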;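 also: higher means more dye released from RNA so lower well fluorescence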
rCAG binder conf: r(CAG) RNA repeat binding, confirmation. shares compounds with rCAG binder. TO-PRO-1 dye displacement fluorescence. inhibition, % at 3 µM. 4,300 compounds, 70% hits;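 active = inhibition above a per-plate cutoff, the mean inhibition of sample wells plus 3 SD, cut at about 35% in these data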;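 also: loss of TO-PRO-1 fluorescence as compound displaces dye from 1x1 AA loop RNA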
DNA CAG counter: disrupts DNA CAG TO-PRO-1 complex, flagging rCAG hits. 4,300 compounds, 94% hits. d(CAG) DNA oligo TO-PRO-1 dye displacement, fluorescence. inhibition, % at 3 µM. shares compounds with rCAG binder;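 active = inhibition above its plate's cutoff, the mean test-well inhibition plus 3 SD, cut at about 4.8% in these data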;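 also: hits displace the dye from DNA and so lower well fluorescence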
DNA CAG DR: counter-screen for rCAG binders: inhibitors of DNA CAG TO-PRO-1 complex; shares compounds with rCAG binder; 250 compounds, 20% hits; IC50, µM; DNA CAG/GTC duplex TO-PRO-1 dye displacement fluorescence; in the data active = IC50 below about 10 µM
Numbers stand for hits; - = inactive; . = no result shown. Rows were chosen to be rich in hits. Some 3.2% of all compounds tested hit in one or more screens of this group.

SMILES	PRMT1 FP inh	ABHD4 inh	DAGLB inhibitor	HTRA1 inh	LEDGF integ inh	rCAG binder	rCAG binder conf	DNA CAG counter	others
CCC(CC)C(=O)N(C)c1c(C)nc2c(OCc3ccc(C(F)(F)F)cc3)cccn12	-	-	.	.	-	-	.	.
CC(=O)N(C)c1ccc(N=NC2C(=O)N(C(N)=S)N=C2C)cc1 (stereo unspecified)	-	-	-	-	-	-	.	.
O=C(Cc1cccc(C(F)(F)F)c1)Nc1ccccc1N1CCCC1	-	-	-	-	-	-	.	.
O=S(=O)(/N=C(/Nc1ccc(Cl)c(S(=O)(=O)Nc2ccccc2Cl)c1)c1ccc(F)cc1)c1ccccc1	-	-	-	-	-	66	71	26	DNA CAG DR=-
OCc1cn(-c2ccccc2)nc1-c1ccc(Br)cc1	-	-	-	-	-	-	.	.
O=C1NC(=S)S/C1=C\c1cc2ccccc2nc1N1CCCCC1	-	-	-	-	-	37	87	61
COc1ccccc1COc1ccc2c(C)c(CC(=O)O)c(=O)oc2c1C	-	-	-	-	-	37.0	39.4	10.3
Cc1cc(NS(=O)(=O)c2ccc(NC(=O)CSc3nc4sc(C)c(C)c4c(=O)n3Cc3ccco3)cc2)nc(C)n1	24	-	.	.	-	68	63	27
Cc1ccc(NC(=S)NNC(=O)CSc2nc3ccccc3c(=O)n2-c2ccc(Cl)cc2)cc1	-	-	.	.	-	57	47	22
Cc1noc(NS(=O)(=O)c2ccc(NC(=O)c3cccc(S(=O)(=O)N(C)c4ccccc4)c3)cc2)c1C	-	-	-	-	-	73	81	37
O=C(CCCN1C(=O)/C(=C\c2cccs2)SC1=S)Nc1ccc(O)cc1C(=O)O	-	-	-	-	-	60	60	23
COCC(C)N=C1NN=C(c2ccc(NC(C)=O)cc2)CS1 (stereo unspecified)	-	-	-	-	-	-	.	.
COCC(=O)Nc1ccc(S(=O)(=O)Nc2onc(C)c2C)cc1	-	-	-	-	-	-	.	.
CCC(Sc1nc2ccsc2c(=O)n1Cc1ccc(C(=O)O)cc1)C(=O)Nc1cccc(OC)c1 (stereo unspecified)	-	-	-	-	-	46	36	11
O=C(CN1C(=O)/C(=C/c2ccccc2)SC1=S)Nc1ncc(Cc2ccccc2)s1	-	-	-	-	-	-	.	.
O=C(CCc1ccccc1)Nc1ccncc1	-	-	-	-	-	-	.	.
COc1cc(/C=C2\SC(=S)N(NS(=O)(=O)c3ccccc3)C2=O)cc(OC)c1OC	-	-	-	-	-	65	65	27
Cc1ccc(C)c(/C=C(\C(=O)O)c2ccc(S(=O)(=O)N3CCCCC3)s2)c1	-	-	-	-	-	47	45	19
Cc1cc(OC(C)C(N)=O)nc(-c2ccccc2)n1 (stereo unspecified)	-	-	-	-	-	-	.	.
Cc1noc(NS(=O)(=O)c2ccc(NC(=O)c3ccc(Cl)c(S(=O)(=O)N(C)c4ccccc4)c3)cc2)c1C	-	-	-	-	-	91	84	55
COC(=O)NN=C1CCC(c2ccccc2)CC1 (stereo unspecified)	-	-	-	-	-	-	.	.
Cc1ccc(-c2cccc3[nH]cc(C)c23)s1	-	-	.	.	-	-	.	.
COc1ccc(S(=O)(=O)N2CCCCC2)cc1NS(=O)(=O)c1cc(Cl)ccc1Cl	-	-	-	-	-	36	39	10
Cc1ccc(S(=O)(=O)N2CCSC2)cc1C	-	-	-	-	-	-	.	.
CC1(C)CC(C(=O)Nc2nccs2)CCO1 (stereo unspecified)	-	-	-	-	-	-	.	.
SMILES	PRMT1 FP inh	ABHD4 inh	DAGLB inhibitor	HTRA1 inh	LEDGF integ inh	rCAG binder	rCAG binder conf	DNA CAG counter	others
Cc1ccc(-n2c(CCC(=O)O)ccc2-c2cccs2)cc1	-	-	-	-	-	-	.	.
C=CCCC(=O)Nc1nc(C)c(-c2csc(Nc3ccc(Cl)cc3Cl)n2)s1	-	-	-	-	-	36	-	13
O=C(O)CCN1C(=O)c2ccc(NC(=O)C(c3ccccc3)c3ccccc3)cc2C1=O	-	-	-	-	-	48	35	8.0
O=c1[nH]c(=S)[nH]c2nc(-c3ccccc3)cnc12	-	-	-	-	-	-	.	.
C/C(=N/NC(=O)c1cc2ccccc2cc1O)c1ccco1	-	-	-	-	-	51	-	9.0
CCOC(=O)c1sc(N2C(=O)C(O)=C(C(=O)c3ccco3)C2c2cccc([N+](=O)[O-])c2)nc1C (stereo unspecified)	-	-	-	-	-	70	82	50
Fc1c(F)c(F)c(NC2=NCCCCC2)c(F)c1F	-	-	-	-	-	-	.	.
COc1cccc(/C=C2\SC(=S)N(NS(=O)(=O)c3ccccc3)C2=O)c1OC	-	-	-	-	-	74	65	28
CCOc1ccc(-n2c(=S)sc3c(=O)n(-c4ccccc4)c(SCC(=O)O)nc32)cc1	-	-	-	-	-	39	-	5.7
N#Cc1c(-c2ccc(Cl)cc2)cc(-c2ccccc2)nc1SCC(=O)O	-	-	-	-	-	76	84	53
O=C(CCCN1C(=O)/C(=C\c2cccs2)SC1=S)Nc1ccc(O)cc1	-	-	-	-	-	-	.	.
O=C(COC(=O)CCN1C(=O)/C(=C\C=C\c2ccccc2)SC1=S)Nc1cc(F)ccc1F	-	-	-	-	-	38	-	14
CC(C)C(N)c1csc(NC(=O)Nc2cccc(Cl)c2)n1 (stereo unspecified)	-	-	.	.	-	43.8	51.0	8.4
